Experimental data as given in ChEMBL document CHEMBL2093137, “WHO-TDR NTD Screening”.
Values after ≈ are worked out from the molar mass of the structure shown.

Tests used:
[1] = system: Trypanosoma brucei brucei; experiment: WHO-TDR: Human African Trypanosomiasis (HAT); type: functional, organism-based; conditions: Squib-427
In short: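 Bloodstream forms of the Trypanosoma brucei Squib 427 strain were tested in a whole-organism screen with a diverse library from Life Chemicals of 10,000 compounds. Before screening, the library was filtered for drug-likeness and for reactive groups. The assay used previously published standard procedures and included reference drugs as positive controls. Potency against the parasite is expressed as IC50.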

Plasmodium falciparum K1 = experiment: WHO-TDR: Malaria; type: functional, organism-based, Homo sapiens; conditions: Erythrocyte
In short: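 Following previously published standard procedures, with a reference drug serving as positive control, compounds were tested on the Plasmodium falciparum K1 strain inside human red blood cells. The 10,000-compound diverse set came from Life Chemicals after filtering for drug-likeness and reactive groups. Potency against the parasite appears as IC50.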

Trypanosoma cruzi = experiment: WHO-TDR: Chagas disease; type: functional, organism-based, Homo sapiens; conditions: MRC5
In short: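 Whole-organism screen of a 10,000-compound diverse library from Life Chemicals, filtered for drug-likeness and reactive groups, against intracellular amastigotes of Trypanosoma cruzi Tulahuen CL2 beta-galactosidase strain grown in MRC-5SV2 human lung fibroblast host cells. The assay followed previously published standard procedures, with a reference drug as positive control. Antiparasitic potency is reported as IC50.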

Leishmania infantum = experiment: WHO-TDR: Leishmaniasis; type: functional, organism-based, Mus musculus; conditions: Macrophage
In short: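 Following previously published standard procedures, a whole-organism screen was run on Leishmania infantum MHOM/MA(BE)/67 amastigotes within murine peritoneal macrophages, with a reference drug as positive control. The 10,000 compounds tested formed a diverse Life Chemicals library filtered for drug-likeness and reactive groups. Potency against the parasite is reported as IC50.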

Onchocerca ochengi = experiment: WHO-TDR: Onchocerciasis; type: functional; set-up: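 at 12.5 µM on microfilariae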
In short: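 Values are reported as percent inhibition and as IC50. They come from a whole-organism screen of a 10,000-compound diverse Life Chemicals library against microfilariae of Onchocerca ochengi or Onchocerca lienalis. The screen followed previously published standard procedures, with reference drugs as positive controls.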

[2] = WHO-TDR: Cytotoxicity; type: toxicity, cell-based; conditions: human, MRC5 cells
Schistosoma mansoni = experiment: WHO-TDR: Schistosomiasis; type: functional; set-up: concentration or dose not given beside the values
In short: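 Values are reported as percent inhibition and IC50. They come from a whole-organism screen of a 10,000-compound diverse Life Chemicals library against larval and/or adult worms of Schistosoma mansoni, Puerto Rican strain. The library had been filtered for drug-likeness and reactive groups.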

Brugia malayi = experiment: WHO-TDR: Lymphatic Filariasis; type: functional; set-up: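 tested at 10 µM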
In short: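 Values are percent inhibition and IC50 from a whole-organism screen against Brugia malayi microfilariae. The compounds, 10,000 in all, came from a diverse Life Chemicals library filtered for drug-likeness and reactive groups.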

Compound	IC50 [1] [µg/mL]	IC50 (Plasmodium falciparum K1) [µg/mL]	IC50 (Trypanosoma cruzi) [µg/mL]	IC50 (Leishmania infantum) [µg/mL]	% Inhibition (Onchocerca ochengi) [%]	IC50 [2] [µg/mL]	% Inhibition (Schistosoma mansoni) [%]	% Inhibition (Brugia malayi) [%]
O=C(COc1ccccc1)NCC(c1ccco1)N1CCN(c2ccc(F)cc2)CC1 (stereo not drawn)	4.02 (≈ 9.49 µM)	> 12.7	4.08 (≈ 9.63 µM)	> 12.7	100	> 12.7	0	
COc1cccc2sc(Nc3nc4ccc(NC(C)=O)cc4s3)nc12	2.97 (≈ 8.01 µM)	> 11.1	0.388 (≈ 1.05 µM)	> 11.1		> 11.1	0	90
CCOc1ccc2nc(NC(=O)CS(=O)(=O)c3ccc(Cl)cc3)sc2c1	> 12.3	> 12.3	> 12.3	> 12.3	100	> 12.3	0	
O=C(NCC(c1ccco1)N1CCN(c2ccc(F)cc2)CC1)OCc1ccccc1 (stereo not drawn)	4.11 (≈ 9.71 µM)	> 12.7	3.86 (≈ 9.13 µM)	> 12.7	100	> 12.7	0	
Cc1cc2cc(CCNC(=O)C3c4ccccc4Oc4ccccc43)c(O)nc2cc1C	> 12.7	> 12.7	> 12.7	0.412 (≈ 0.971 µM)		> 12.7	0	0
O=C(Nc1nnc(C2COc3ccccc3O2)o1)c1ccc(F)cc1 (stereo not drawn)	> 10.9	> 10.2	0.289 (≈ 0.847 µM)	> 10.2		> 10.2	0	25
O=C(Nc1nnc(-c2ccco2)o1)c1cc(-c2ccccc2)nc2ccccc12	3.23 (≈ 8.45 µM)	9.02 (≈ 23.6 µM)	0.305 (≈ 0.798 µM)	3.71 (≈ 9.71 µM)		2.04 (≈ 5.33 µM)	0	0
CCOc1ccc2nc(N(Cc3cccnc3)C(=O)c3ccc(Cl)s3)sc2c1	> 12.9	4.14 (≈ 9.62 µM)	0.397 (≈ 0.922 µM)	> 12.9	0	> 12.9	0	
O=C(Nc1nnc(-c2ccc3c(c2)OCCO3)o1)c1cc(-c2ccccc2)nc2ccccc12	4.27 (≈ 9.49 µM)	> 13.5	0.434 (≈ 0.963 µM)	4.37 (≈ 9.71 µM)		4.33 (≈ 9.6 µM)	0	70
CCCCCOc1cccc(C(=O)Nc2nnc(-c3ccco3)o2)c1	3.29 (≈ 9.63 µM)	> 10.2	0.368 (≈ 1.08 µM)	3.28 (≈ 9.6 µM)		5.71 (≈ 16.7 µM)	0	25
O=C(Nc1nnc(-c2cccnc2)o1)c1cccc(Br)c1	> 11	> 10.4	0.705 (≈ 2.04 µM)	3.35 (≈ 9.71 µM)		8.09 (≈ 23.4 µM)	0	25
O=C(Nc1nnc(-c2cccnc2)o1)c1cccc(C(F)(F)F)c1	3.38 (≈ 10.1 µM)	> 10	0.317 (≈ 0.948 µM)	3.25 (≈ 9.71 µM)		2.99 (≈ 8.96 µM)	0	25
CCOC(=O)Cn1/c(=N/C(=O)CSC(C)=O)sc2ccccc21	0.342 (≈ 0.97 µM)	> 10.6	> 10.6	> 10.6		> 10.6	0	0
CCSc1nnc2ccc(-c3ccc(CC)cc3)nn12	> 8.53	> 8.53	> 8.53	> 8.53	100	> 8.53	0	
O=C(Nc1cccc(-c2ccc3nnc(-c4cccs4)n3n2)c1)c1c(F)cccc1F	0.481 (≈ 1.11 µM)	5.18 (≈ 11.9 µM)	> 13	> 13	50	> 13	0	
O=C(Nc1cccc(-c2ccc3nnc(-c4ccncc4)n3n2)c1)c1ccc2ccccc2n1	> 13.3	0.482 (≈ 1.09 µM)	7.48 (≈ 16.9 µM)	> 13.3	0	> 13.3	0	
O=C(Cc1cccs1)Nc1cccc(-c2ccc3nnc(-c4cccnc4)n3n2)c1	3.81 (≈ 9.24 µM)	2.67 (≈ 6.46 µM)	> 12.4	> 12.4	100	4.45 (≈ 10.8 µM)	0	

Compound	IC50 [1] [µg/mL]	IC50 (Plasmodium falciparum K1) [µg/mL]	IC50 (Trypanosoma cruzi) [µg/mL]	IC50 (Leishmania infantum) [µg/mL]	% Inhibition (Onchocerca ochengi) [%]	IC50 [2] [µg/mL]	% Inhibition (Schistosoma mansoni) [%]	% Inhibition (Brugia malayi) [%]
O=C(Nc1cccc(-c2ccc3nnc(-c4cccnc4)n3n2)c1)c1ccco1	> 11.5	1.82 (≈ 4.75 µM)	> 11.5	> 11.5	100	> 11.5	0	
Cc1nnc2ccc(-c3ccc(NS(=O)(=O)c4ccc5c(c4)CCCC5)cc3)nn12	4.63 (≈ 11 µM)	> 12.6	4.92 (≈ 11.7 µM)	4.07 (≈ 9.71 µM)	100	> 12.6	0	
O=S(=O)(Nc1ccc(-c2ccc3nnc(-c4ccccn4)n3n2)cc1)c1ccccc1F	> 13.4	5.88 (≈ 13.2 µM)	> 13.4	> 13.4	100	> 13.4	0	
COc1ccc(C)c2sc(N(Cc3cccnc3)C(=O)Cc3ccccc3)nc12	3.87 (≈ 9.6 µM)	3.83 (≈ 9.49 µM)	0.992 (≈ 2.46 µM)	> 12.1	0	> 12.1	0	
CC(=O)c1ccc(C(=O)N(Cc2cccnc2)c2nc3c(F)cc(F)cc3s2)cc1	5.26 (≈ 12.4 µM)	6.29 (≈ 14.8 µM)	1.31 (≈ 3.09 µM)	> 12.7	100	> 12.7	0	
COc1cccc(C(=O)Nc2ccc(C)cc2C(=O)c2ccccc2)c1OC	7.21 (≈ 19.2 µM)	> 11.3	3.69 (≈ 9.83 µM)	4.75 (≈ 12.6 µM)	100	> 11.3	0	
C=CCN(CC=C)S(=O)(=O)c1ccc(C(=O)Nc2nnc(-c3ccc(C)cc3C)o2)cc1	0.988 (≈ 2.18 µM)	> 13.6	0.583 (≈ 1.29 µM)	5.72 (≈ 12.7 µM)	0	4.48 (≈ 9.9 µM)	0	
Cc1ccc(S(=O)(=O)CC(=O)Nc2cccc(Cl)c2)cc1	> 9.71	> 9.71	> 9.71	> 9.71	100	> 9.71	0	
O=C(CS(=O)(=O)c1ccc(Cl)cc1)Nc1nc(-c2ccc(F)cc2)cs1	> 12.3	> 12.3	> 12.3	> 12.3	100	> 12.3	0	
O=C(CCS(=O)(=O)c1ccc(Cl)cc1)Nc1cccc(-c2nc3ccccc3o2)c1	> 13.2	> 13.2	> 13.2	4.28 (≈ 9.71 µM)	100	> 13.2	0	
Cc1ccc(SCC(=O)Nc2ccccc2-c2nc3ccccc3[nH]2)cc1	> 11.2	> 11.2	> 11.2	> 11.2	100	> 11.2	0	
Cc1ccc(SCCC(=O)Nc2nc(-c3ccccn3)cs2)cc1	> 10.7	> 10.7	0.368 (≈ 1.03 µM)	> 10.7	75	8.21 (≈ 23.1 µM)	25	
Cc1ccc(SCCC(=O)Nc2cc(Cl)cc(Cl)c2)cc1	> 10.2	> 10.2	> 10.2	> 10.2	100	> 10.2	0	
CCOC(=O)c1ccc(NC(=O)CCSc2ccc(C)cc2)cc1	> 10.3	> 10.3	> 10.3	> 10.3	100	> 10.3	0	
COc1ccc(-c2nc(NC(=O)CSc3ccc(Cl)cc3)sc2C)cc1	3.93 (≈ 9.71 µM)	0.41 (≈ 1.01 µM)	1.52 (≈ 3.76 µM)	> 12.1	100	> 12.1	0	
CNC(=O)c1ccsc1NC(=O)CSc1ccc(Cl)cc1	5.06 (≈ 14.8 µM)	> 10.2	4.93 (≈ 14.5 µM)	> 10.2	100	> 10.2	0	
NS(=O)(=O)c1ccc2nc(NC(=O)CCSc3ccc(Cl)cc3)sc2c1	4.31 (≈ 10.1 µM)	> 12.8	> 12.8	> 12.8	100	> 12.8	0	
